Rows were chosen to be rich in hits. Some 2.1% of all compounds tested hit in one or more screens of this group.
XiGFP reactiv: activators of inactive X chromosome reactivation, primary screen, imaging, XiGFP fibroblasts, GFP high-content imaging, set 2; XiGFP mouse fibroblasts, % GFP-positive cells imaging, 3 d; cells co-treated with 5-aza-dC sensitizer; scaled so ellipticine positive control = 100%; 360,000 tested, 0.055% active; activation, % at 7.58 µM;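 active means mean normalized replicate activation at least 10% and every replicate at or above 10%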;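 further: 0% = median of on-plate neutral control wells and 100% = ellipticine 6 µM median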
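Material: XiGFP fibroblasts, SV40-immortalized; Buffer or medium: DMEM containing 5-aza-dC; Compound dosing: single point; Times: 3 days compound exposure.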
C2C12 statin: suppressors of statin myotoxicity in C2C12 myotubes, primary screen, cell-based, single point, plate reader | C2C12 myotubes + simvastatin, ATP luminescence, 48 h; scaled: DMSO 0, geranylgeraniol control 100 | rescue of ATP level, % at 7.49 µM | 330,000 tested, 0.78% active | AID 602340, 2012;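 active means mean ATP rescue above about 67%, or every replicate alone reaching that limit, limit read from the data, passing the limit was not always enough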;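 further: myotubes were challenged with 10 µM simvastatin during compound exposure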
Cneo AK release: Cryptococcus neoformans cell lysis inducers, primary screen, AK release luminescence, single concentration; C. neoformans lysis, adenylate kinase release luminescence, 4 h; normalised: neutral wells 0, clomiphene wells 100; lysis activity, % at 15 µM; 360,000 tested, 0.2% active;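 active means mean lysis activity across replicates of at least 80%, whatever share of replicates individually reach that level; inactive means mean lysis activity below 80%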
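Material – log-phase Cryptococcus neoformans yeast cells · Input – 5 × 10^6 yeast cells/mL · Medium – fresh YPD growth medium · Doses – single compound concentration per well · Timing – static 4 h at 37 °C with compound, 1 h detection · Detection – adenylate kinase release luminescence · Read-out – signal increase indicating cell lysis · Control set – Clomiphene as positive lysis control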
DENV2 CPE: inhibitors of DENV2 cytopathic effect, primary screen, cell-based, plate reader, single concentration; DENV2-infected cells, cytopathic effect rescue; CPE inhibition, % at 9.99 µM; 350,000 tested, 1.7% active; in the data active means CPE inhibition above about 20%, passing the limit was not always enough; tested in BHK-21 cells;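 further: 0% = median of neutral control wells and 100% = median of positive control wells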
An asterisk follows results filed as active; ? = inconclusive; / = no result given; ! = not confirmed by another sample.

SMILES | XiGFP reactiv | C2C12 statin | Cneo AK release | DENV2 CPE
Cc1ccc(S(=O)(=O)Nc2ccc3c(c2)CC(=O)N([C@@H](C)CO)C[C@H](C)[C@@H](CN(C)S(=O)(=O)c2cccs2)O3)cc1 | 0 | 77* | 9 | 6
CCOc1cc(/C=N\Nc2ccc([N+](=O)[O-])cc2)ccc1OCC(=O)Nc1ccc(C)c(C)c1 | / | 103* | 0 | /
CCCNC(=O)Nc1ccc2c(c1)OC[C@@H](C)N(S(C)(=O)=O)C[C@@H](C)[C@H](OC)CN(C)C2=O | 0 | / | / | 43*
COc1ccc(NC(=O)N[C@@H]2CC[C@@H](CCn3cc(C4(O)CCCC4)nn3)O[C@@H]2CO)cc1 | 0 | 1 | 3 | 5
COC(=O)C[C@H]1C=C[C@@H](NC(=O)c2ccccc2)[C@@H](CO)O1 | 0 | -5 | 5 | -5
COc1ccc(NC(=O)N(C)C[C@H]2Oc3c(NC(=O)c4nc5ccccc5s4)cccc3C(=O)N([C@@H](C)CO)C[C@H]2C)cc1 | -1 | 2 | -1 | 32*!
C[C@H](CO)N1C[C@H](C)[C@H](CN(C)S(=O)(=O)c2ccc(Cl)cc2)OCCCC[C@H](C)Oc2ccc(NC(=O)c3ccccc3)cc2C1=O | -1 | / | 1 | 21*
C/C=C/c1ccc([C@@H]2[C@@H](CO)N[C@@H]2CN(C(=O)C2CCC2)C(C)C)cc1 | 0 | -9 | -5 | -10
C[C@H](CO)N1C[C@H](C)[C@@H](CN(C)Cc2ccc(Cl)c(Cl)c2)Oc2c(NC(=O)CCC(F)(F)F)cccc2C1=O | 0 | 2 | 0 | 22*
O=C1N(Cc2ccccc2)Cc2ccccc2[C@@H]2OC(c3ccc(OCCCO)cc3)=N[C@]12Cc1ccccc1 | / | / | -17 | 26*
O=C(C[C@@H]1C=C[C@@H](NC(=O)Nc2cc(F)ccc2F)[C@H](CO)O1)Nc1ccccc1 | 0 | 6 | -2 | 4
CCOC(=O)[C@H]1[C@H]2COc3ccc(Br)cc3[C@@H]2N2C(=O)CN(Cc3ccco3)C(=O)[C@@]12C | 0 | -2 | -2 | 50*
COc1ccc(NC(=O)[C@@H]2CC=C[C@@H]3CCN(Cc4ccccc4)C(=O)[C@@H]32)cc1 | 0 | 7 | 0 | 25*
COc1ccc(CCNS(=O)(=O)c2cccs2)cc1 | / | 128* | -4 | /
O=C(CSc1ccc(Cl)cc1)Nc1ccccc1N1CCN(C(=O)c2ccc(Cl)cc2)CC1 | 0 | / | / | -13
Cc1ccc(S(=O)(=O)Nc2ccc3c(c2)C(=O)N([C@@H](C)CO)C[C@H](C)[C@@H](CN(C)Cc2ccc(C(=O)O)cc2)O3)cc1 | 0 | -1 | 1 | ?
O=C1NC(Cc2ccccc2)c2nc3ccc(Cl)cc3c(=O)n2-c2ccccc21 (stereo unspecified) | 0 | / | / | 68*
O=C(Nc1ccc2c(c1)OCCO2)c1cccc(C(=O)Nc2ccc3c(c2)OCCO3)c1 | 0 | -31 | -2 | 26*
C[C@@H]1CCCCO[C@@H](CN(C)Cc2ccc(Cl)c(Cl)c2)[C@H](C)CN([C@H](C)CO)C(=O)c2cc(NS(=O)(=O)c3ccc(Cl)cc3)ccc2O1 | 0 | / | 7 | 13
C[C@H](CO)N1C[C@H](C)[C@H](CN(C)S(=O)(=O)c2ccc(F)cc2)Oc2c(NC(=O)c3ccc(-c4nccs4)cc3)cccc2C1=O | 3 | -21 | 7 | -3
Cc1cccc(S(=O)(=O)N2C[C@H](O)COC[C@@H]3O[C@H](CC(=O)N4CCN(C)CC4)CC[C@H]32)c1 | 0 | -5 | 3 | -14
O=C(NCCCCNC(=O)c1ccc(Cl)s1)c1ccc(Cl)s1 | / | 108* | -1 | /
Cc1oc(-c2ccc(Cl)cc2)nc1CS(=O)CC(=O)NC1CCCC1 (stereo unspecified) | 0 | 99* | 0 | 6
O=C(CN1C(=O)NC2(CCCC2)C1=O)N1CCN(S(=O)(=O)c2ccccc2F)CC1 | 0 | / | 0 | 2
COc1cccc(-c2cnc3c(c2)C(=O)N([C@@H](C)CO)C[C@@H](C)[C@@H](CN(C)C(=O)CN(C)C)O3)c1 | -1 | 13 | 4 | -2
SMILES | XiGFP reactiv | C2C12 statin | Cneo AK release | DENV2 CPE
C[C@@H]1CN([C@H](C)CO)C(=O)c2cccc(NC(=O)c3nc4ccccc4s3)c2O[C@H]1CN(C)C(=O)NC1CCCCC1 | -1 | 56 | -1 | 45*
N#Cc1cc(Br)ccc1N=C1CCCN1c1ccccc1 | 0 | / | -1 | 24*
C[C@@H]1CN([C@@H](C)CO)C(=O)c2cc(NC(=O)Nc3ccc4c(c3)OCO4)ccc2O[C@@H](C)CCCCO[C@H]1CN(C)C | 0 | -5 | 0 | 2
COc1ccc2c3c([nH]c2c1)[C@H](CO)N(C(=O)NC(C)C)CC31CCN(Cc2ccc(F)cc2)CC1 | 0 | / | / | ?
C[C@H]1CCCCO[C@H](CN(C)Cc2ccc(C(F)(F)F)cc2)[C@@H](C)CN([C@@H](C)CO)C(=O)c2cc(N(C)C)ccc2O1 | -1 | / | -3 | -9
C[C@@H]1CCCCO[C@@H](CN(C)S(=O)(=O)c2ccc(Cl)cc2)[C@H](C)CN([C@H](C)CO)C(=O)c2cc(NC(=O)Nc3ccc4c(c3)OCO4)ccc2O1 | 0 | / | 38 | 6
COCC(=O)Nc1ccc2c(c1)C(=O)N(C)[C@H]1CC[C@@H](CC(=O)NC3CCCC3)O[C@@H]1CO2 | 0 | -17 | -5 | -2
CN(C)CC(=O)Nc1ccc2c(c1)[C@H]1C[C@@H](CC(=O)NCc3ccccc3)O[C@@H](CO)[C@H]1O2 | 0 | -3 | -1 | -12
c1ccc2[nH]c(CSc3nnc(-c4ccncc4)o3)nc2c1 | / | 85* | -9 | /
CC(C)COc1ccc(CNC(=S)NCc2ccccc2)cc1 | / | -7 | 182* | /
CCN(Cc1ccccc1)c1ccccc1 | / | 6 | 1 | 37*
COc1ccc(-c2oc(=O)c3cc(OC)c(OC)cc3c2/C=C/c2ccc([N+](=O)[O-])cc2)cc1 | 0 | 3 | 0 | /
Cc1cc(C)nc(NC(=NCCc2c[nH]c3ccccc23)NC(=O)Nc2ccccc2)n1 | 0 | 13 | 7 | /
C[C@@H](O)C#Cc1ccc2c(c1)O[C@H](CN(C)C(=O)C1CC1)[C@@H](C)CN([C@@H](C)CO)S2(=O)=O | -1 | -11 | 1 | -4
CC(C)(C)S(=O)N1Cc2cc(C(=O)NCc3ccc4c(c3)OCO4)nc(-c3cccc(C#CCC4CCCC4)c3)c2[C@@H]1CCO (stereo partly specified) | / | / | / | 49*
CO[C@@H]1CN(C)C(=O)c2ccc(NS(=O)(=O)c3ccccc3C)cc2OC[C@@H](C)NC[C@H]1C | 0 | 4 | -3 | 1
CNC[C@H]1Oc2c(NC(=O)c3ccc(-c4nccs4)cc3)cccc2C(=O)N([C@H](C)CO)C[C@H]1C | 0 | -7 | -2 | 41*
C[C@@H]1CN([C@H](C)CO)S(=O)(=O)c2ccc(C3=CCCCC3)cc2O[C@H]1CN(C)Cc1cncnc1 | 0 | -75 | 1 | -4

From PubChem BioAssay
